Assay results: ChEMBL document CHEMBL3272033, “Physicochemical and pharmacological studies of some 8-substituted decahydroisoquinolines” (J Med Chem, 1976)

What was measured:
Heart [1] = test: Antiarrhythmic activity in Hartley guinea pig atria assessed as change in spontaneous rate at 55.2 uM/l after 5 mins; format: functional, Cavia porcellus
In short: (§1)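 Spontaneously beating isolated atria held under initial tension; bath fluid changed every 10 min; stabilised about 1 h. Maximum driving rate found with 1-ms square pulses at 50% above threshold voltage, 10 s every 30 s; the frequency just before failure of following is the MDR. Control is the mean of two determinations. Spontaneous rate recorded by tachograph. Values are % change from control at peak response, generally 5–30 min.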

[2] = Effect on transmembrane action potential in dog purkinje cells assessed as change in activation time at 20 mg/l after 20 mins in presence of 5.4 mM/l K+ relative to control; format: functional, Canis lupus familiaris
In short: (§2)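 Canine Purkinje false-tendon preparations from pentobarbital-anesthetized dogs, in oxygenated Tyrode at 37 °C with KCl 2.7 or 5.4 mM. Compound given by bolus to the final bath concentration. TMAP recorded by intracellular glass microelectrode before dosing and 2–20 min after. ARV of phase 0 (V/s) and activation time (ms) expressed as % change from control at 20 min. Two preparations per compound.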

[3] = Effect on transmembrane action potential in dog purkinje cells assessed as average rising velocity at 25 mg/l after 20 mins in presence of 2.7 mM/l K+ relative to control; format: functional, Canis lupus familiaris; in short: as §2
[4] = Therapeutic index, ratio of LD50 for toxicity to ED50 for antiarrhythmic activity in ip dosed Swiss-Webster albino mouse; format: organism-based, Heart; details: in vivo, read-out: Ratio LD50/ED50
[5] = Effect on transmembrane action potential in dog purkinje cells assessed as change in amplitude at 20 mg/l after 20 mins in presence of 5.4 mM/l K+ relative to control; format: functional, Canis lupus familiaris
In short: (§3)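 Purkinje false tendons with attached myocardium came from adult dogs (10–15 kg) anesthetized with pentobarbital 30 mg/kg iv. Tissue was bathed in Tyrode (KCl 2.7 or 5.4 mM) gassed with 95% O2-5% CO2 at 37 °C and impaled with glass microelectrodes. Compound was given as a bolus to the final bath concentration, with records at 2–20 min. Two preparations per compound; % change from control at 20 min.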

[6] = Effect on transmembrane action potential in dog purkinje cells assessed as change in activation time at 50 mg/l after 20 mins in presence of 2.7 mM/l K+ relative to control; format: functional, Canis lupus familiaris; in short: as §3
Homo sapiens [7] = species: Homo sapiens; test: Drug absorption in buccal cavity in human at pH 9.3 after 5 mins by UV spectrometry; format: ADME, organism-based; details: in vivo, other, pH 9.3, 5 min
In short: (§4)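 3 mg compound in 25 ml buffer (0.1 M phosphate pH 5.50 or 7.50; tetraborate pH 9.30) swished in the mouth for 5 min, expelled, and combined with a 10 ml water rinse. Made up to 50 ml; aliquot basified to pH 10 and ether-extracted, then back-extracted into 0.1 N HCl. UV absorbance read at λmax against Beer's law plots; the unrecovered fraction is taken as % absorbed. One to three subjects.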

Heart [8] = test: Antiarrhythmic activity in Hartley guinea pig atria assessed as change in maximum driving rate at 55.2 uM/l after 5 mins; format: functional, Cavia porcellus; in short: as §1
[9] = Effect on transmembrane action potential in dog purkinje cells assessed as change in amplitude at 10 mg/l after 20 mins in presence of 5.4 mM/l K+ relative to control; format: functional, Canis lupus familiaris; in short: as §3
[10] = Effect on transmembrane action potential in dog purkinje cells assessed as change in amplitude at 50 mg/l after 20 mins in presence of 2.7 mM/l K+ relative to control; format: functional, Canis lupus familiaris; in short: as §3
[11] = Effect on transmembrane action potential in dog purkinje cells assessed as change in activation time at 10 mg/l after 20 mins in presence of 2.7 mM/l K+ relative to control; format: functional, Canis lupus familiaris; in short: as §2
Mus musculus [12] = test: Antiarrhythmic activity in ip dosed Swiss-Webster albino mouse assessed as prevention of chloroform-induced ventricular fibrillation; format: functional, Heart
[13] = Effect on transmembrane action potential in dog purkinje cells assessed as average rising velocity at 50 mg/l after 20 mins in presence of 2.7 mM/l K+ relative to control; format: functional, Canis lupus familiaris; in short: as §2
[14] = Effect on transmembrane action potential in dog purkinje cells assessed as change in activation time at 25 mg/l after 20 mins in presence of 2.7 mM/l K+ relative to control; format: functional, Canis lupus familiaris; in short: as §2
[15] = Effect on transmembrane action potential in dog purkinje cells assessed as average rising velocity at 20 mg/l after 20 mins in presence of 5.4 mM/l K+ relative to control; format: functional, Canis lupus familiaris; in short: as §2
[16] = Effect on transmembrane action potential in dog purkinje cells assessed as average rising velocity at 10 mg/l after 20 mins in presence of 2.7 mM/l K+ relative to control; format: functional, Canis lupus familiaris; in short: as §2
[17] = Effect on transmembrane action potential in dog purkinje cells assessed as change in amplitude at 25 mg/l after 20 mins in presence of 2.7 mM/l K+ relative to control; format: functional, Canis lupus familiaris; in short: as §3
[18] = Effect on transmembrane action potential in dog purkinje cells assessed as average rising velocity at 10 mg/l after 20 mins in presence of 5.4 mM/l K+ relative to control; format: functional, Canis lupus familiaris; in short: as §2
[19] = Effect on transmembrane action potential in dog purkinje cells assessed as change in activation time at 10 mg/l after 20 mins in presence of 5.4 mM/l K+ relative to control; format: functional, Canis lupus familiaris; in short: as §2
[20] = Effect on transmembrane action potential in dog purkinje cells assessed as change in amplitude at 40 mg/l after 20 mins in presence of 5.4 mM/l K+ relative to control; format: functional, Canis lupus familiaris; in short: as §3
Homo sapiens [21] = species: Homo sapiens; test: Drug absorption in buccal cavity in human at pH 7.50 after 5 mins by UV spectrometry; format: ADME, organism-based; details: in vivo, other, pH 7.5, 5 min; in short: as §4
[22] = Effect on transmembrane action potential in dog purkinje cells assessed as change in amplitude at 10 mg/l after 20 mins in presence of 2.7 mM/l K+ relative to control; format: functional, Canis lupus familiaris; in short: as §3
Mus musculus [23] = test: Toxicity in ip dosed Swiss-Webster albino mouse; format: organism-based; details: in vivo
[24] = Effect on transmembrane action potential in dog purkinje cells assessed as average rising velocity at 40 mg/l after 20 mins in presence of 5.4 mM/l K+ relative to control; format: functional, Canis lupus familiaris; in short: as §2
Homo sapiens [25] = species: Homo sapiens; test: Drug absorption in buccal cavity in human at pH 5.50 after 5 mins by UV spectrometry; format: ADME, organism-based; details: in vivo, other, pH 5.5, 5 min; in short: as §4
[26] = Dissociation constant, pKa of the compound in 0.01 M potassium hydrogen phthalate; format: physicochemical
In short: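 pKa by potentiometric titration with 0.01 M potassium hydrogen phthalate in a thermostated vessel, stirred, under nitrogen bubbling, using glass and calomel electrodes. pKa is the mean pH at half-neutralization from four titrations. Endpoints were taken from parallel tangents on either side of the inflection.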

[27] = Effect on transmembrane action potential in dog purkinje cells assessed as change in activation time at 40 mg/l after 20 mins in presence of 5.4 mM/l K+ relative to control; format: functional, Canis lupus familiaris; in short: as §3
Heart [28] = test: Antiarrhythmic activity in Hartley guinea pig atria assessed as change in spontaneous rate at 58.6 uM/l after 5 mins; format: functional, Cavia porcellus; in short: as §1
Heart [29] = test: Antiarrhythmic activity in Hartley guinea pig atria assessed as change in maximum driving rate at 58.6 uM/l after 5 mins; format: functional, Cavia porcellus; in short: as §1
[30] = Effect on transmembrane action potential in dog purkinje cells assessed as average rising velocity at 30 mg/l after 20 mins in presence of 2.7 mM/l K+ relative to control; format: functional, Canis lupus familiaris; in short: as §2
[31] = Effect on transmembrane action potential in dog purkinje cells assessed as change in activation time at 30 mg/l after 20 mins in presence of 2.7 mM/l K+ relative to control; format: functional, Canis lupus familiaris; in short: as §2
[32] = Effect on transmembrane action potential in dog purkinje cells assessed as change in amplitude at 30 mg/l after 20 mins in presence of 2.7 mM/l K+ relative to control; format: functional, Canis lupus familiaris; in short: as §3
[33] = Effect on transmembrane action potential in dog purkinje cells assessed as change in activation time at 20 mg/l after 20 mins in presence of 2.7 mM/l K+ relative to control; format: functional, Canis lupus familiaris; in short: as §2
Heart [34] = test: Antiarrhythmic activity in Hartley guinea pig atria assessed as change in spontaneous rate at 55.0 uM/l after 5 mins; format: functional, Cavia porcellus; in short: as §1
Homo sapiens [35] = test: Toxicity in human assessed as numbness at 5 x 10' -5 M administered topically to buccal cavity measured up to 15 to 20 mins; format: organism-based; details: in vivo, topical_or_ocular, 50 µM
[36] = Effect on transmembrane action potential in dog purkinje cells assessed as change in amplitude at 20 mg/l after 20 mins in presence of 2.7 mM/l K+ relative to control; format: functional, Canis lupus familiaris; in short: as §3
[37] = Effect on transmembrane action potential in dog purkinje cells assessed as average rising velocity at 20 mg/l after 20 mins in presence of 2.7 mM/l K+ relative to control; format: functional, Canis lupus familiaris; in short: as §2
Heart [38] = test: Antiarrhythmic activity in Hartley guinea pig atria assessed as change in maximum driving rate at 55.0 uM/l after 5 mins; format: functional, Cavia porcellus; in short: as §1
Heart [39] = test: Antiarrhythmic activity in Hartley guinea pig atria assessed as change in maximum driving rate at 36.6 uM/l after 5 mins; format: functional, Cavia porcellus; in short: as §1
Heart [40] = test: Antiarrhythmic activity in Hartley guinea pig atria assessed as change in spontaneous rate at 73.2 uM/l after 5 mins; format: functional, Cavia porcellus; in short: as §1
Heart [41] = test: Antiarrhythmic activity in Hartley guinea pig atria assessed as reversible decrease in maximum driving rate compound treated for 5 mins measured up to 2 hrs post washout; format: functional, tissue-based; details: Cavia porcellus
In short: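 After compound exposure the bath was washed out. Two MDR determinations were made every 15 min for up to 2 h to follow reversibility and recovery toward control. Bath fluid was changed every 10 min.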

Heart [42] = test: Antiarrhythmic activity in Hartley guinea pig atria assessed as change in spontaneous rate at 36.6 uM/l after 5 mins; format: functional, Cavia porcellus; in short: as §1
Heart [43] = test: Antiarrhythmic activity in Hartley guinea pig atria assessed as change in maximum driving rate at 73.2 uM/l after 5 mins; format: functional, Cavia porcellus; in short: as §1

SMILES	Activity [2] [%]	selectivity ratio [4]	Activity [5] [%]	Drug absorption (Homo sapiens [7]) [%]	Activity [9] [%]	Activity [11] [%]	ED50 (Mus musculus [12]) [µmol/kg]	Activity [15] [%]	Activity [16] [%]	Activity [18] [%]	Activity [19] [%]	Drug absorption (Homo sapiens [21]) [%]	Activity [22] [%]	LD50 (Mus musculus [23])	Drug absorption (Homo sapiens [25]) [%]	pKa [26]	Activity (Homo sapiens [35])	also measured
COc1cc(C(=O)N[C@@H]2CCC[C@@H]3CCN(C)C[C@H]32)cc(OC)c1OC (mixture of isomers)	-1	6.7	0	31.1	0	2	124	-29	-9	-24	-4	18.1	0	835	5.5	8.75	–	Activity (Heart [1]): -14.4%; Activity [3]: -19%; Activity [6]: 105%; Activity (Heart [8]): -13.3%; Activity [10]: -8%; Activity [13]: -44%; Activity [14]: 23%; Activity [17]: -2%; Activity [20]: -6%; Activity [24]: -50%; Activity [27]: -1%
CN1CC[C@H]2CCC[C@@H](NC(=O)c3ccc(Cl)c(Cl)c3)[C@@H]2C1 (mixture of isomers)	42	12.7	-5	59.3	-11	–	104	-58	–	-30	18	25.7	–	1304	20.5	–	–	Activity (Heart [28]): -41.2%; Activity (Heart [29]): -45%; Activity [30]: -72%; Activity [31]: 81%; Activity [32]: -23%
COc1cc(C(=O)O[C@@H]2CCC[C@@H]3CCN(C)C[C@H]32)cc(OC)c1OC (mixture of isomers)	300	4.5	-17	69.5	-7	131	74	-71	-6	-50	530	19.7	-12	338	17.1	8.82	Toxic	Activity [33]: 389%; Activity (Heart [34]): -42.4%; Activity [36]: -15%; Activity [37]: -58%; Activity (Heart [38]): -54.5%
CN1CC[C@H]2CCC[C@@H](OC(=O)c3ccccc3)[C@H]2C1 (relative stereo)	–	3.7	–	81.8	–	–	245	–	–	–	–	46	–	900	29.7	9.05	Toxic	Activity (Heart [39]): -24.5%; Activity (Heart [40]): -57.8%; Activity (Heart [41]): Dose-dependent effect; Activity (Heart [42]): -23%; Activity (Heart [43]): -55.5%
